Assay results pooled from the literature.
Compare with care: the assays were run in different laboratories.
Target: Aurora kinase A (AURKA, Homo sapiens, UniProt O14965)
Residues used in one study (O14965 1-403): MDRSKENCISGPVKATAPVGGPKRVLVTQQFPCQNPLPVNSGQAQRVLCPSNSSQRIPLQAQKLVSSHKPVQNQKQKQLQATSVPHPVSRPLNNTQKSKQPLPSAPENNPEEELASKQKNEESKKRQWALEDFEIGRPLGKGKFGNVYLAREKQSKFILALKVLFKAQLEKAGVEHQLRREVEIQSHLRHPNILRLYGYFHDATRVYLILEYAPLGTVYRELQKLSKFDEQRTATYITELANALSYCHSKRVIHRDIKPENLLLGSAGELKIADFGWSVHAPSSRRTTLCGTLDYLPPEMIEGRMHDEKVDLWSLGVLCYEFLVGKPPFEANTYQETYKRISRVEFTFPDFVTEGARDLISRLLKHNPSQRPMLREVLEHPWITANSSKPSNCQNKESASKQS

SMILES | effect on | method | tested at | remaining binding
c1cncc(-c2cccc(Nc3nccc(NC4CCCCC4)n3)c2)c1 | binding | competition with immobilised ligand | 10 µM | 5.9%
Nc1cnc(N2CCc3cc(S(=O)(=O)Nc4c(F)cc(Cl)cc4F)cc(N4CCCC4=O)c32)nc1 | cell-free assay | competition with immobilised ligand | 1 µM | 100%
O=C(c1ccc(Nc2ncc(Cl)c(-c3cc4ccccc4s3)n2)cc1)N1CCC(N2CCCC2)CC1 | binding | competition with immobilised ligand | 1 µM | 9.2%
O=C(Nc1cccnn1)N1CC(C/C=C/c2cncc(Oc3ccc(C(F)(F)F)cn3)n2)C1 | cell-free assay | competition with immobilised ligand | 1 µM | 100%
C[C@@H]1CCN(c2nccc(-c3cnn4ncccc34)n2)C1 | binding |  | 1 µM | 92%
CNC(=O)[C@@H]1CC[C@@H](n2c(-c3ccc4cnccc4c3)nc3ccc(C(=O)NCc4cccc(C(N)=O)c4)cc32)C1 | binding | competition with immobilised ligand | 1 µM | 100%
C[C@@H]1CN(c2ccc3ncc(-c4ccc5[nH]nc(C6CC6)c5c4)n3n2)C[C@H](C)O1 | binding | competition with immobilised ligand | 50 nM | 87%
COc1cc(C(=O)N2CCC(N3CCN(C)CC3)CC2)ccc1Nc1ncc2c(n1)N(C)c1ccccc1C(=O)N2C | binding | competition with immobilised ligand | 10 µM | 1.2%
CS(=O)(=O)NCC[C@H](NC(=O)c1cncc2c1cnn2-c1ccc(F)cc1)c1ccnc(S(C)(=O)=O)c1 | cell-free assay | competition with immobilised ligand | 1 µM | 100%
Nc1ncc2c(n1)-c1c([nH]c3ccc(C#CC4CC4)cc13)CCCC2 | binding | competition with immobilised ligand | 1 µM | 80%
COc1cnc(Nc2cccc(S(N)(=O)=O)c2)nc1N1CCN(c2ccccc2)CC1 | binding | competition with immobilised ligand | 1 µM | 85%
FC(F)(F)c1ccc2c(c1)nc(-c1cccnc1)n2C1CC1 | cell-free assay | competition with immobilised ligand | 1 µM | 98%
CN(C)c1nccc(-c2cnc3ncccn23)n1 | binding |  | 1 µM | 49%
COc1ccc2cc(OCC3(C(=O)O)CN(C(=O)c4ccc(F)cc4)C3)ccc2c1 | cell-free assay | competition with immobilised ligand | 1 µM | 100%
Cc1cnn2ncc(-c3ccnc(N(C)C)n3)c2c1 | binding |  | 1 µM | 99%
CCN1CCN(Cc2ccc(C(=O)Nc3ccc(C)c(Oc4ccc5c(c4)CC(=O)N5)c3)cc2C(F)(F)F)CC1 | binding | competition with immobilised ligand | 1 µM | 100%
O=C(c1ccc(Nc2nccc(-c3cc4ccccc4s3)n2)cc1)N1CCC(N2CCCC2)CC1 | binding | competition with immobilised ligand | 1 µM | 33%
COc1ncc2cc3ccccc3nc2c1C#N | cell-free assay | competition with immobilised ligand | 5 µM | 100%
CC1CCCN1c1nccc(-c2cnn3ncccc23)n1 (centres unmarked) | binding |  | 1 µM | 87%
Cc1c(NC(=O)c2cc(C(N)=O)nc3cc(F)ccc23)c(C(F)(F)F)nn1Cc1ccc(C(C)(C)C)cc1 | cell-free assay | competition with immobilised ligand | 1 µM | 100%
N[C@@H]1CCN(c2nccc(-c3cnn4ncccc34)n2)C1 | binding |  | 1 µM | 100%
O=C(NCC1CCOCC1)c1n[nH]cc1NC(=O)c1c(F)cccc1F | binding | competition with immobilised ligand | 1 µM | 87%
C[C@H](c1ccc(F)cc1)N(Cc1cccc(C(=O)O)c1)C(=O)c1cnc2ccccc2c1 | cell-free assay | competition with immobilised ligand | 1 µM | 100%
CN(CCCC(F)(F)F)c1nccc(-c2cnn3ncccc23)n1 | binding |  | 1 µM | 90%
O=C(NCc1ncc(C(F)(F)F)cc1Cl)c1ccc2c(c1)C1(CCS(=O)(=O)CC1)[C@@H](C1CC1)N2S(=O)(=O)c1ccc(F)cc1 | cell-free assay | competition with immobilised ligand | 1 µM | 81%
O=C(c1ccc(Nc2ncc(Cl)c(-c3ccc(Cl)s3)n2)cc1)N1CCC(N2CCCC2)CC1 | binding | competition with immobilised ligand | 1 µM | 1.9%
